# Test system: MDA-MB-468
# Assay: Cytotoxicity against human MDA-MB-468 cells assessed as cell growth at 10 uM after 48 hrs by sulforhodamine B assay relative to control
# Type: functional
# Conditions: MDA-MB-468, 48 h, read-out: Activity
# How it was run: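 Adherent cells were grown in RPMI 1640 with 5% FBS and 2 mM L-glutamine, seeded at 5000–40 000 cells/well by doubling time, and held 24 h at 37 °C, 5% CO2 before drug. Time-zero plates were TCA-fixed. Compound in DMSO, single dose 10 μM, 48 h. Cells were fixed with cold TCA (final 10%, 60 min, 4 °C) and stained with 0.4% SRB. Bound dye was dissolved in 10 mM Tris base and read at 515 nm. Percent growth was derived from time-zero, control and treated absorbances.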
smiles,measurement,value
COc1nccc2c(-c3cccc(F)c3)nc(N)nc12,growth at 10 µM,28.6%

# From ChEMBL document CHEMBL3217692, “Synthesis and cytotoxicity evaluation of novel pyrido[3,4-d]pyrimidine derivatives as potential anticancer agents” (2012)
